Reference: ChEMBL document CHEMBL1124333, “Prostaglandin photoaffinity probes: synthesis and biological activity of azide-substituted 16-phenoxy- and 17-phenyl-PGF2 alpha prostaglandins” (J Med Chem, 1989)

Legend:
[1] = molecular target: T1, Prostaglandin F2-alpha receptor (Bos taurus, UniProt P37289); experiment: Binding potency towards Prostaglandin F2 alpha receptor (competitive binding) with natural [3H]-PGF 2 alpha in bovine corpora lutea plasma membranes (BCLM)
Summary of the method: (§1)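 Bovine corpora lutea were homogenized in ice-cold 10 mM Tris-HCl pH 7.0 with 250 mM sucrose, 1 mM CaCl2, BSA, indomethacin, DTT and protease inhibitors. Membranes were pelleted at 17339g and resuspended at about 1-2 mg protein/mL. They were diluted 1:1 with serum-free culture medium and incubated 90 min, to equilibrium, with [3H]PGF2α and competitor.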

[2] = Relative ratio in comparison with PGF2-alpha in bovine corpus lutea membranes; format: cell membranes
[3] = Relative ratio in comparison with PGF2-alpha in ovine luteal cells; format: cell-based
[4] = molecular target: T1, Prostaglandin F2-alpha receptor; experiment: Binding potency towards PGF-2 alpha receptor (competitive binding) with natural [3H]-PGF 2 alpha in bovine corpora lutea plasma membranes (BCLM); summary of the method: as §1
[5] = Relative ratio in comparison with PGF2-alpha

T1 sequence (P37289 whole entry): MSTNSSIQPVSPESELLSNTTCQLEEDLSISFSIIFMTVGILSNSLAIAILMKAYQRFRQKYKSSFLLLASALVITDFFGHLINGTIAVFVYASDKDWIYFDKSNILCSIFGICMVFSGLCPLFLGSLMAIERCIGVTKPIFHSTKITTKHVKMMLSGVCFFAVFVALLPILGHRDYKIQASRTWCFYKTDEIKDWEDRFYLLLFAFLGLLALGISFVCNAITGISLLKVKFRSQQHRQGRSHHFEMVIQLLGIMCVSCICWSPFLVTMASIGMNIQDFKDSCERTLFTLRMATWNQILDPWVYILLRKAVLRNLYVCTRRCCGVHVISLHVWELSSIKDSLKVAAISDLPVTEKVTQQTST

Structure (SMILES) | IC50 [1] [µM] | Ratio [2] | IC50 [4] [µM] | Ratio [5] | Ratio [3]
COC(=O)CCC/C=C\C[C@@H]1C(/C=C/[C@H](O)CCc2ccccc2)[C@H](O)C[C@@H]1O (stereo not given in full) | – | 360 | 50 | – | –
COC(=O)CCC/C=C\C[C@@H]1C(/C=C/[C@@H](O)CCc2ccccc2)[C@H](O)C[C@@H]1O (stereo not given in full) | – | 14 | 2 | – | –
[N-]=[N+]=Nc1ccc(CC[C@H](O)/C=C/[C@@H]2[C@@H](C/C=C\CCCC(=O)O)[C@@H](O)C[C@H]2O)cc1I | 7 | 50 | – | – | 8.1
[N-]=[N+]=Nc1cc(O)cc(OC[C@H](O)/C=C/[C@@H]2[C@@H](C/C=C\CCCC(=O)O)[C@@H](O)C[C@H]2O)c1 | – | – | – | – | 250

Now from value to compound, other results behind:

IC50 [1] [µM] | Ratio [2] | IC50 [4] [µM] | Ratio [5] | Structure (SMILES) | Ratio [3]
220 | 1600 | – | – | [N-]=[N+]=Nc1ccc(CC[C@H](O)/C=C/[C@@H]2[C@@H](C/C=C\CCCC(=O)O)[C@@H](O)C[C@H]2O)c(O)c1 | 140
68 | – | – | 490 | [N-]=[N+]=Nc1ccc(CC[C@@H](O)/C=C/[C@@H]2[C@@H](C/C=C\CCCC(=O)O)[C@@H](O)C[C@H]2O)cc1I | –
120 | 860 | – | – | [N-]=[N+]=Nc1ccc(OC[C@H](O)/C=C/[C@@H]2[C@@H](C/C=C\CCCC(=O)O)[C@@H](O)C[C@H]2O)c(O)c1 | –
